Experimental data taken from PMC4874899 (Cell chemical biology, 2016).

Legend:
cells [1] = details: ref Gao et al., 2009; Gillmeister et al., 2011; Lee et al., 2010; cited from earlier work
[2] = system: L.E. LUVs (77:19:4 BMP:PC:PE); details: monomeric TAT; ref Yang et al., 2010; cited from earlier work
[3] = system: mEmerald-TGOLN2 transport; experiment: Retrograde transport of the TGN marker mEmerald-TGOLN2; format: cell-based; details: retro-2 20 µM
cells [4] = experiment: Cytosolic penetration / endosomal escape by fluorescence microscopy; format: cell-based; details: retro-2 20 µM, 30 min prior to dfTAT (3 µM, 1 h)
Outline: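 Cells at 80–90% confluency (48 h) pretreated 30 min with 20 µM retro-2, then 3 µM dfTAT for 1 h at 37 °C in serum-free L-15. Washed with heparin-containing L-15 (1 mg/mL); SYTOX (5 µM) stained cells excluded. Imaged at 37 °C; % nucleoli-positive cells of bright-field total, >500 cells per experiment, triplicates; t-test.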

Molecule | escape from the endocytic pathway (cells [1]) | effect on BMP-containing liposomes [2] | inhibition of transport of TGN marker mEmerald-TGOLN2 [3] | effect on dfTAT-mediated endosomal escape (cells [4])
RKKRRQRRR [TAT] | only at a very low efficiency | leaky fusion | – | –
Cc1ccc(C=Nc2ccccc2C(=O)Nc2ccccc2)s1 [retro-2] | – | – | capable of inhibiting the transport | had no effect on dfTAT-mediated escape
